Data set [1] has as its system Mus musculus. Briefly: Anti-inflammatory activity in orally dosed C57BL/6 mouse model of MOG (35 to 55 residues)/pertussis toxin/anti-CD3 antibody-induced experimental allergic encephalomyelitis assessed as inhibition of IL17 production measured 8 hrs after post dose by ELISA. Type of data set: functional. Put shortly: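 Female C57BL/6 mice immunized subcutaneously at two back sites (75 μg MOG35–55 per site; peptide at 3 mg/mL in D-PBS emulsified 1:1 with complete Freund's adjuvant), plus intraperitoneal pertussis toxin 0.2 μg on days 1 and 3. Day 5: anti-CD3 1 μg i.v. Oral dosing 3 h or 8 h before anti-CD3, 5 mice/group. Blood taken 2 h post-anti-CD3; plasma IL-17A measured by ELISA.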
A general note: An ELISA detects its analyte on a solid surface through an enzyme-linked reagent.

The nature of data set [2]: Terminal half life in CD(SD) rat at 1 mg/kg, iv. Type of data set: ADME, organism-based. The following applies: in vivo, read-out: beta t1/2 (converted).
Data set [3] has as its system Mus musculus. Briefly: Anti-inflammatory activity in C57BL/6 mouse model of IL23-induced dermatitis assessed as inhibition of ear swelling at 3 to 30 mg/kg, po administered once daily from day 1 to 11 and measured on days 1, 5, 8, 10, 12 post dose. The data set is classed as functional, organism-based. The method in brief: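 IL-23 dermatitis: 250 ng recombinant mouse IL-23 in 20 μL PBS with 0.1% BSA injected intradermally into left ear of anesthetized mice on days 1, 3, 5, 8 and 10. Oral dosing at 3 and 30 mg/kg (vehicle 0.5% MC, 10 mL/kg) daily days 1–11. Left ear thickness measured by digital gauge on days 1, 5, 8, 10, 12; change from day 1 baseline.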

In a further data set the target is T1, Cytochrome P450 1A2 (Homo sapiens, UniProt P05177).
T1 sequence (P05177 whole entry): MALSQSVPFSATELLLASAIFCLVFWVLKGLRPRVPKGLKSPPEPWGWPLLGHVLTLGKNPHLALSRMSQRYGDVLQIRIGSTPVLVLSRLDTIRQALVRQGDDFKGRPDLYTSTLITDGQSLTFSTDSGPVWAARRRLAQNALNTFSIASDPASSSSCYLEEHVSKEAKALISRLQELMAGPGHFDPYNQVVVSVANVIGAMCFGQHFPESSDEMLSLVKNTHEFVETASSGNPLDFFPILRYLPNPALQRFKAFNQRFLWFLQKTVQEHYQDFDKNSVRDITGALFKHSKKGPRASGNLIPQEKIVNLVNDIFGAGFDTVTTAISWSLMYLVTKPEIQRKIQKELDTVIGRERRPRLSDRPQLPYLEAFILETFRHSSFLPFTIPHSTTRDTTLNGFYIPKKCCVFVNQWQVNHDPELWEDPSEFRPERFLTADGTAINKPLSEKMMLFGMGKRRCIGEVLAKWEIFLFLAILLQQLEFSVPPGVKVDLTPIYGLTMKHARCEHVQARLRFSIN
Kind of data set: Time-dependent inhibition of human CYP1A2. The data set is classed as ADME.

Another data set has as its target Cytochrome P450 2D6 (Homo sapiens, UniProt P10635). Briefly: Time-dependent inhibition of human CYP2D6. The data set is classed as ADME.
A short description of data set [4]: Volume of distribution at steady state in CD(SD) rat at 1 mg/kg, iv. Type of data set: ADME, organism-based. The following applies: in vivo, read-out: Vdss.
Another data set concerns the target Cytochrome P450 2C9 (Homo sapiens, UniProt P11712). Kind of data set: Time-dependent inhibition of human CYP2C9. Type of data set: ADME.
Data set [5] in a line: Total body clearance in CD(SD) rat at 1 mg/kg, iv. The data set is classed as ADME, organism-based. The following applies: in vivo.
Data set [6] addresses T2, Cytochrome P450 3A4 (Homo sapiens, UniProt P08684). Kind of data set: Time-dependent inhibition of human CYP3A4 using testosterone as substrate. The data set is classed as ADME.
Data set [7] in a line: MRT in CD(SD) rat at 3 mg/kg, po. Type of data set: ADME, organism-based. The following applies: in vivo.
A further data set concerns the target T3, Retinoid X receptor (Homo sapiens, UniProt P28702+P48443+P19793).
T3 sequence (P28702 whole entry): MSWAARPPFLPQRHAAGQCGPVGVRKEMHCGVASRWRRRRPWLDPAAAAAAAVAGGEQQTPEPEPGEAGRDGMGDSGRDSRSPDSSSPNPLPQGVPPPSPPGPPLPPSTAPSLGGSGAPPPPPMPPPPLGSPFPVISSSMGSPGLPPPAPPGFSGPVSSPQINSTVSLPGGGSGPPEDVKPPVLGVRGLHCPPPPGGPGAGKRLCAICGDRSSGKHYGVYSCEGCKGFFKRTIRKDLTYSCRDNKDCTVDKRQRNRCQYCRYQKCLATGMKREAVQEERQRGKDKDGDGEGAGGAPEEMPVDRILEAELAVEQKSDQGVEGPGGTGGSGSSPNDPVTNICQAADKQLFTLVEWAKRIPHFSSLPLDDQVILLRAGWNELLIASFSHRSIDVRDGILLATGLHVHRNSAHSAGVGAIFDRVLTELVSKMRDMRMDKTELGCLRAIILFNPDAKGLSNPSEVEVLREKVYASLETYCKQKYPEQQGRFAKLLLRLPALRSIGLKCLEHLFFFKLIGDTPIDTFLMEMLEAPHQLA
T3 sequence (P48443 whole entry): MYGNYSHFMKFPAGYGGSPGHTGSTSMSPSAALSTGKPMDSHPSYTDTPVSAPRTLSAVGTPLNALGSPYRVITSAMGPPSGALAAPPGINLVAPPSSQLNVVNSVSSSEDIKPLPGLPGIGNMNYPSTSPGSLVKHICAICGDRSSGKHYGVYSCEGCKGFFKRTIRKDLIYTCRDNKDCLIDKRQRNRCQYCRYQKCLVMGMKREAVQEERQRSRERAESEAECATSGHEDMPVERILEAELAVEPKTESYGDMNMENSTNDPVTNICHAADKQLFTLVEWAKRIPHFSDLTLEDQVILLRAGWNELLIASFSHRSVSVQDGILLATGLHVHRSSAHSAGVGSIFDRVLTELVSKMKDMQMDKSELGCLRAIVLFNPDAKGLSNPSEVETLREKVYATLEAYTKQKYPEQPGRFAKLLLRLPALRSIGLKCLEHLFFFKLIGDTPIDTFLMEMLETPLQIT
T3 sequence (P19793 whole entry): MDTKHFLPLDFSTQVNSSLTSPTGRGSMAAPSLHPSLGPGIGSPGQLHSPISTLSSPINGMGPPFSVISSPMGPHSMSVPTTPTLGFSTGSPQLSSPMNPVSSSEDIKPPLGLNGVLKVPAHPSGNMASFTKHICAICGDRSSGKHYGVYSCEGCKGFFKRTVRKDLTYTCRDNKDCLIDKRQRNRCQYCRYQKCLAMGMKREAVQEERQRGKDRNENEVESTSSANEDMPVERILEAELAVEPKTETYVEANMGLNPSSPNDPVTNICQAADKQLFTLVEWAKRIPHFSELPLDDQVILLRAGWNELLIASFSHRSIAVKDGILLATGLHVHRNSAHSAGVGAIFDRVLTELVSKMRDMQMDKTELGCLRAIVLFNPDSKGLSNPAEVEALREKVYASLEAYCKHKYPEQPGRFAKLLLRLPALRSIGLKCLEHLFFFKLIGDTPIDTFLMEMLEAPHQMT
Briefly: Inhibition of GAL4-fused human RXR transcriptional activity expressed in CHOK1 cells after 2 days by luciferase reporter gene assay. The data set is classed as cell-based. (In a reporter assay the amount or activity of a reporter protein is the signal.)

A short description of data set [8]: Inhibition of GAL4-fused mouse LXR transcriptional activity expressed in CHOK1 cells after 2 days by luciferase reporter gene assay. Type of data set: cell-based. The conditions noted are these: CHO-K1, 48 h.
The target in data set [9] is T2, Cytochrome P450 3A4. Briefly: Time-dependent inhibition of human CYP3A4 using midazolam as substrate. The data set is classed as ADME.

Experimental findings from ChEMBL document CHEMBL4480411, “Discovery of Second Generation RORγ Inhibitors Composed of an Azole Scaffold” (J Med Chem, 2019) are described below.

Active and inactive are the calls of the source. The calls are words filed in the database; no cut-off is given here.

T2 sequence (P08684 whole entry): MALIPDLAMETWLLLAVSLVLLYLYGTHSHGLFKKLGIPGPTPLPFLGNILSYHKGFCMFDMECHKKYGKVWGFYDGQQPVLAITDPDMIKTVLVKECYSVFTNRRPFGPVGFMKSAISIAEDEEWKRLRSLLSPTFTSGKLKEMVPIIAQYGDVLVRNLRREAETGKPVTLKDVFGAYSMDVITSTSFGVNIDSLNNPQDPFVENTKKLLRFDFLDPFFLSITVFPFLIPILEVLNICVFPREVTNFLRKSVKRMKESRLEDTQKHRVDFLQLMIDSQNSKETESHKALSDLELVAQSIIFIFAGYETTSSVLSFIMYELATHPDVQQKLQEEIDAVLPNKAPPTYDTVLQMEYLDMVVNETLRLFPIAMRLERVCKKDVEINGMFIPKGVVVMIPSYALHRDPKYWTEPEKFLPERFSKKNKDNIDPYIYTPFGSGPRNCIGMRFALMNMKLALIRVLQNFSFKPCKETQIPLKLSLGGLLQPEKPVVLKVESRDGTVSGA
Sequence of Cytochrome P450 2C9 (P11712 whole entry): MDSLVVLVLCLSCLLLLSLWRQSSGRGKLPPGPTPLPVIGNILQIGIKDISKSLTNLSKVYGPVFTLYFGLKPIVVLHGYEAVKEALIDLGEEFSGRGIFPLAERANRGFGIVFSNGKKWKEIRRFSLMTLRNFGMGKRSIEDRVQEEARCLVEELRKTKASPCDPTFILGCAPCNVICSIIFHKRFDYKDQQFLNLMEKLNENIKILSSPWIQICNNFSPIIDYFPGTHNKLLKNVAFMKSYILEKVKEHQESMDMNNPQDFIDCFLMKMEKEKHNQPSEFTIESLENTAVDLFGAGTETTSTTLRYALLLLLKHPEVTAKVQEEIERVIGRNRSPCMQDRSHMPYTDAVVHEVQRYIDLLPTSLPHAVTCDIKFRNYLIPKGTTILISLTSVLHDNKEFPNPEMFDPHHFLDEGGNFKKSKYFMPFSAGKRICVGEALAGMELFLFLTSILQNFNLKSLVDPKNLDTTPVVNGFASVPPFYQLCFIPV
Sequence of Cytochrome P450 2D6 (P10635 whole entry): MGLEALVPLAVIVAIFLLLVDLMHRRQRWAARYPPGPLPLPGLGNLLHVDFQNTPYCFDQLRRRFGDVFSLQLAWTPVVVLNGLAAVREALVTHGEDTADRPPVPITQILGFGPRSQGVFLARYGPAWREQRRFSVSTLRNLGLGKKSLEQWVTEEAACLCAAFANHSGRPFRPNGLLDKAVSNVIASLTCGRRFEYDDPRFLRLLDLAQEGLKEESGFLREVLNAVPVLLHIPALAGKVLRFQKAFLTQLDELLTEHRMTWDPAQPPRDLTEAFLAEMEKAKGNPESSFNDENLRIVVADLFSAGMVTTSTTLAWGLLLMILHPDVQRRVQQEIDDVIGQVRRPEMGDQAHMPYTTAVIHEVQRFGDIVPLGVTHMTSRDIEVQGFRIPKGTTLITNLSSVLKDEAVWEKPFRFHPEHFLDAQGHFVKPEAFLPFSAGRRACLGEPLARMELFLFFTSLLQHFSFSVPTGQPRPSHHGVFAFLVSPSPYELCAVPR

`CC(C)(C)Cc1cc(-c2onc([C@@H](CCC(=O)[O-])CC(=O)Nc3ccc(Cl)cc3Cl)c2C2CC2)no1.[Na+]`: in the data set on Mus musculus [1], the Activity result is “Dose-dependent effect”. In the data set with Mus musculus [1] (C57BL/6, po), the ED50 worked out at 3 mg/kg. The half-life in data set [2] was 4.2 h. For the same compound, the result in the data set with Mus musculus [3] was Active. The IC50 on Cytochrome P450 1A2, at Cytochrome P450 2D6, at Cytochrome P450 2C9, against Cytochrome P450 3A4 [6] and on Cytochrome P450 3A4 [9] was over 50 µM each time. Moreover, the Vd in data set [4] amounted to 0.76 L/kg. Also, the clearance in data set [5] was 4.17 mL/min/kg. In addition, the mean residence time (MRT) in [7] was found to be 4.9 h. Also, the half-maximal effective concentration (EC50) (on Retinoid X receptor; in data set [8]) was over 20 µM throughout.

Broadly, the ED50 is the dose that gives a 50% effect, or the effect in half of the subjects. One may read the IC50 as the concentration that gives 50% inhibition. A lower IC50 goes with higher potency. A word on the clearance: it is the rate of elimination divided by the concentration. Read a high clearance as efficient removal. In general, MRT refers to a mean duration of stay, worked out from the concentration-time curve. As usually defined, the EC50 is the concentration at which the effect is half-maximal.
